Data on 16 molecules can be found in PubChem BioAssay.

The nature of assay [1]: Her2 expression decrease, cell viability multiplex – SKBR3 breast tumor cells, AlphaScreen, ATP viability, primary screen (AID 461).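 For Her2 level: lower value means less Her2 protein in the cells.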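 For viability: percent of carrier control wells set as 100% viability.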 The following applies: SKBR3 Her2 protein level, 18-24 h, measured here: SKBR3 viability, ATP luminescence, at 10 µM.
Assay [2] has as its target Receptor tyrosine-protein kinase erbB-2 (Homo sapiens) (UniProt P04626). Described as above. As to conditions: 18-24 h, at 10 µM, stronger effect = lower value.
Assay [3] can be described thus: reduced viability of SK-BR-3 breast cancer cells – cell-based, 24 h, human, pilot screen (AID 572;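 active = viability at or below 10% of carrier control in both of two separate runs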;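 note: compound exposure lasted between 18 and 24 h rather than exactly 24 h; 100% = carrier-treated control wells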). As to conditions: SK-BR-3 viability, CellTiter-Glo luminescence, at 10 µM, stronger effect = lower value. Background: In ATP-based viability assays light output follows the ATP content of the culture.
The nature of assay [4]: HUVEC growth inhibition – cell-based, human, primary screen (AID 575;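 active = viability at or below 30% in both replicate assays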;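 note: 100% = median of untreated cell wells with 0.1% DMSO on each plate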). The following applies: HUVEC proliferation, CellTiter-Glo luminescence, 72 h; at 10 µM; stronger effect = lower value. In a few lines:
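Test system: primary human umbilical vein endothelial cells; medium: endothelial basal medium with 2% FBS plus growth supplements; dosing: 10 µM compound only; times: 72 h treatment at 37 °C; signal: CTG luminescence; read-out: % viability relative to median vehicle-well signal on each plate; control set: vehicle and MePR control wells; plate: 384-well, collagen-coated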

Assay [5] in a line: H69AR cell proliferation blockers – human, duplicate replicates, primary screen (AID 580;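 active = viability at or under a set limit in both replicates, limit being median viability minus 3 SD, cut at about 48% in these data, passing the limit was not always enough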;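 note: 100% = mean luminescence of untreated wells and 0% = no signal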). As to conditions: H69AR lung tumor cells viability, ATP luminescence, 72 h; at 10 µM; stronger effect = lower value.
Assay [6] is described as follows: MRP1 drug-resistance reversers in H69AR cells – cell-based, doxorubicin co-treatment, pilot screen (AID 601;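 active = viability loss from added drug above about 55%, and viability with drug at most 40%, in both replicates, limit read from the data, passing the limit was not always enough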). The following applies: CellTiter-Glo, 72 h, at 10 µM; for differential viability (reversal): stronger effect = higher value.
The nature of assay [7]: yeast transport mutant growth inhibition pilot in 384-well plates, post-Golgi transport modulator project (AID 636; in the data active = inhibition above about 31%). The following applies: absorbance 615 nm, about 18 h, stronger effect = higher value.
The nature of assay [8]: growth suppression of yeast trafficking mutant, preliminary HTS, modulators of trafficking downstream of Golgi apparatus project, 1536-format plate, OD 615 nm (AID 637; in the data active = inhibition above about 30%). As to conditions: yeast transport mutant growth, absorbance 615 nm, 18 h; stronger effect = higher value.
Setting [9] is: H69AR cells + 2 uM doxorubicin, measured here: viability with 2 uM doxorubicin, stronger effect = lower value.
Setting [10] is: H69AR cells, compound alone cytotoxicity.

Usually viability stands for a read-out of living cells in per cent, often relative to untreated cells. For orientation: inhibition means the drop in the measured response relative to a control, in per cent.

The source made the active and inactive calls.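 Rule for the calls, unless noted: active = Her2 level under about 52% in both replicate screens, with viability over 70% of control (limit read from the data); inconclusive = Her2 under the limit in one screen only, or viability under 70%; inactive = Her2 level above the set limit.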

Sequence of Receptor tyrosine-protein kinase erbB-2 (Homo sapiens) (P04626 whole entry, looked up): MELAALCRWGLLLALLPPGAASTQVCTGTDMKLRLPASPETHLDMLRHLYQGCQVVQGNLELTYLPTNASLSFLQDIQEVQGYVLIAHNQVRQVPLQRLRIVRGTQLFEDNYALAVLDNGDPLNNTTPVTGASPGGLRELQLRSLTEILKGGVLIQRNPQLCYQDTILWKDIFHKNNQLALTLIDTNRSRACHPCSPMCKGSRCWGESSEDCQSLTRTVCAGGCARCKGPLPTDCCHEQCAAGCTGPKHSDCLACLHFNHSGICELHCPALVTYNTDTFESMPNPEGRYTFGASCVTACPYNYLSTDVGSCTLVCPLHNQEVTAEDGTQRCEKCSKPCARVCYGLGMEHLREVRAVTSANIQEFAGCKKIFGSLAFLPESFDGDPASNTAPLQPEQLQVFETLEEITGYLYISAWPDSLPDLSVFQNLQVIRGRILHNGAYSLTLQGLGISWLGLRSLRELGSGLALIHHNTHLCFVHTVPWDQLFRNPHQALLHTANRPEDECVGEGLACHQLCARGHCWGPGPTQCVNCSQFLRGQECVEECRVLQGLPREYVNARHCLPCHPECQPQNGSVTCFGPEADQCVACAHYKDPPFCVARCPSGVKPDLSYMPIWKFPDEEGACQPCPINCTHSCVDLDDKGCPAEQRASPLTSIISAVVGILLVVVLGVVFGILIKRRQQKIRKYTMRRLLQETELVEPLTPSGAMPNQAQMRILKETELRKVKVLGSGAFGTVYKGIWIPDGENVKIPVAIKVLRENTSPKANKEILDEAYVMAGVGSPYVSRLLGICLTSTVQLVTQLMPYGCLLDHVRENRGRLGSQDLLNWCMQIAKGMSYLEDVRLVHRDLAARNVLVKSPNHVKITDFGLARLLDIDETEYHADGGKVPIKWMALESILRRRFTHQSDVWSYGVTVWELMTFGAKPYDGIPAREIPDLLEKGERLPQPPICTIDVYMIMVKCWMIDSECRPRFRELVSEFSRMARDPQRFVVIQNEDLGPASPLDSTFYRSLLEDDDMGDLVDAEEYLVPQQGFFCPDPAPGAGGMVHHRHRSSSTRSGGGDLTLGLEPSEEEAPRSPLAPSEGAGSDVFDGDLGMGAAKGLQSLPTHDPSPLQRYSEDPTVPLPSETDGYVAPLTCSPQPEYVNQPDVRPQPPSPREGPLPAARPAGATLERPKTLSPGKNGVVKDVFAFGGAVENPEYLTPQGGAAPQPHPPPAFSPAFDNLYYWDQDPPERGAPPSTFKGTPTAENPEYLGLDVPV

As for `CC(=O)Nc1c(C(=O)C2CC2)oc2ccccc12`, the viability in assay [1] is 102%; in assay [3], 102% (inactive); in assay [4], 96.9% (inactive); in assay [5], 90.2% (inactive); in assay [6] (setting [9]) it was 82.5%; in assay [6] (setting [10]), 90.2%. Besides, in assay [2], the Her2 level is 124% (inactive). The differential viability (reversal) in assay [6] (H69AR cells + 2 uM doxorubicin) is 7.75% (inactive). In addition, the values for the inhibition in assay [7] and in assay [8] were -5.33% (inactive) and -5.4% (inactive), respectively.

In the case of `C=CCn1c(C)cc(C(=O)CSc2nc3ccccc3o2)c1C`, the viability in assay [1] is 108%; in assay [3], 108% (inactive); in assay [4], 81.2% (inactive); in assay [5] it was 95.6% (inactive); in assay [6] (setting [9]) it was 85.6%; in assay [6] (setting [10]), 95.6%. In addition, the Her2 level in assay [2] is 72.5% (inactive). In addition, the differential viability (reversal) in assay [6] (H69AR cells + 2 uM doxorubicin) was 10% (inactive). Further, the inhibition is -2.84% (inactive) in assay [7] and -3.33% (inactive) in assay [8].

As for `COCCSc1ccccc1C(=O)Nc1nncs1`, the viability in assay [1] was 88%; in assay [3], 88% (inactive); in assay [4] it was 96.2% (inactive); in assay [5], 92.5% (inactive); in assay [6] (setting [9]), 89.2%; in assay [6] (setting [10]), 92.5%. The Her2 level in assay [2] is 102% (inactive). Further, the differential viability (reversal) in assay [6] (H69AR cells + 2 uM doxorubicin) was 3.37% (inactive). The inhibition was -4.73% (inactive) in assay [7] and 2.22% (inactive) in assay [8].

With `COc1ccc(OCC(=O)Nc2cccc3ncccc23)cc1`, the viability was 98% in assay [1]; 98% (inactive) in assay [3]; 104% (inactive) in assay [4]; 91.4% (inactive) in assay [5]; 91.2% in assay [6] (setting [9]); 91.4% in assay [6] (setting [10]). In addition, the Her2 level in assay [2] was 94.5% (inactive). Also, the differential viability (reversal) in assay [6] (H69AR cells + 2 uM doxorubicin) was 0.15% (inactive). Also, the inhibition in assay [7] is -3.73% (inactive); in assay [8], 3.61% (inactive).

For `Cc1ccc(N2CC(C(=O)Nc3nnc(C)s3)CC2=O)cc1` (stereo not given), the viability is 110% in assay [1]; 110% (inactive) in assay [3]; 86.2% (inactive) in assay [4]; 106% (inactive) in assay [5]; 89.9% in assay [6] (setting [9]); 106% in assay [6] (setting [10]). In addition, the Her2 level in assay [2] is 90% (inactive). The differential viability (reversal) in assay [6] (H69AR cells + 2 uM doxorubicin) was 16.4% (inactive). The results for the inhibition in assay [7] and in assay [8] were -4.67% (inactive) and 0.65% (inactive), respectively.

In the case of `COCCNc1nc(C(C)(C)C)nc2c1nnn2Cc1ccccc1Cl`, the viability in assay [1] was 87%; in assay [3], 87% (inactive); in assay [4], 119% (inactive); in assay [5], 96.1% (inactive); in assay [6] (setting [9]), 94.4%; in assay [6] (setting [10]), 96.1%. Also, the Her2 level in assay [2] is 86.5% (inactive). Also, in assay [6] (H69AR cells + 2 uM doxorubicin), the differential viability (reversal) was 1.67% (inactive). Besides, the results for the inhibition in assay [7] and in assay [8] were -0.66% (inactive) and -3.33% (inactive), respectively.

Regarding `COC(=O)CC1SCCNC1=O` (stereo not given), the viability is 92% in assay [1]; 92% (inactive) in assay [3]; 103% (inactive) in assay [4]; 95.6% (inactive) in assay [5]; 90.6% in assay [6] (setting [9]); 95.6% in assay [6] (setting [10]). Further, the Her2 level in assay [2] was 94% (inactive). The differential viability (reversal) in assay [6] (H69AR cells + 2 uM doxorubicin) is 5.06% (inactive). The results for the inhibition in assay [7] and in assay [8] were 5.87% (inactive) and 23.7% (inactive), respectively.

With `CC(=O)N(C(C)=O)c1c(C#N)c(C)n(-c2ccccc2)c1C(=O)c1ccccc1`, the viability in assay [1] is 86.5%; in assay [3], 86.5% (inactive); in assay [4], 78.4% (inactive); in assay [5] it was 77.9% (inactive); in assay [6] (setting [9]) it was 87%; in assay [6] (setting [10]) it was 77.9%. Further, in assay [2], the Her2 level was 88% (inactive). The differential viability (reversal) in assay [6] (H69AR cells + 2 uM doxorubicin) is -9.1% (inactive). Also, the results for the inhibition in assay [7] and in assay [8] were -2.53% (inactive) and -2.58% (inactive), respectively.

As to `Nc1ccc(C(=O)OCCCc2nc3ccccc3[nH]2)cc1`, the viability in assay [1] is 92%; in assay [3] it was 92% (inactive); in assay [4], 97.9% (inactive); in assay [5], 99.1% (inactive); in assay [6] (setting [9]) it was 97.4%; in assay [6] (setting [10]) it was 99.1%. The Her2 level in assay [2] is 107% (inactive). Further, the differential viability (reversal) in assay [6] (H69AR cells + 2 uM doxorubicin) was 1.74% (inactive). The figures for the inhibition in assay [7] and in assay [8] were 5.41% (inactive) and -19.1% (inactive), respectively.

`O=S(=O)(NC1=NCCC1)c1cccs1`: the viability in assay [1] was 106%; in assay [3], 106% (inactive); in assay [4] it was 114% (inactive); in assay [5] it was 107% (inactive); in assay [6] (setting [9]), 91.2%; in assay [6] (setting [10]), 107%. For the same molecule, in assay [2], the Her2 level was 94% (inactive). The differential viability (reversal) in assay [6] (H69AR cells + 2 uM doxorubicin) is 15.3% (inactive). Further, the inhibition is -5.68% (inactive) in assay [7] and -2.67% (inactive) in assay [8].

Regarding `OCc1nc(CO)n(Cc2ccccc2)n1`, the viability is 85.5% in assay [1]; 85.5% (inactive) in assay [3]; 88.7% (inactive) in assay [4]; 102% (inactive) in assay [5]; 108% in assay [6] (setting [9]); 102% in assay [6] (setting [10]). For the same molecule, the Her2 level in assay [2] is 84% (inactive). Also, in assay [6] (H69AR cells + 2 uM doxorubicin), the differential viability (reversal) was -5.83% (inactive). For the same molecule, the inhibition in assay [7] was -1.05% (inactive); in assay [8] it was -0.48% (inactive).

Turning to `Cc1cc(C)n(-c2nc3c(c(=O)n(Cc4ccc(Cl)c(Cl)c4)c(=O)n3C)n2C)n1`, the viability in assay [1] is 103%; in assay [3], 103% (inactive); in assay [4], 93% (inactive); in assay [5], 95.6% (inactive); in assay [6] (setting [9]) it was 89.6%; in assay [6] (setting [10]), 95.6%. Further, in assay [2], the Her2 level is 99% (inactive). Further, the differential viability (reversal) in assay [6] (H69AR cells + 2 uM doxorubicin) is 5.92% (inactive). In addition, the inhibition was -1.69% (inactive) in assay [7] and -3.65% (inactive) in assay [8].

For the molecule `CC(O)c1nc2ccccc2n1C1CCCCC1` (stereo not given), the viability was 104% in assay [1]; 104% (inactive) in assay [3]; 124% (inactive) in assay [4]; 97.2% (inactive) in assay [5]; 85.9% in assay [6] (setting [9]); 97.2% in assay [6] (setting [10]). Also, the Her2 level in assay [2] is 91.5% (inactive). The differential viability (reversal) in assay [6] (H69AR cells + 2 uM doxorubicin) was 11.3% (inactive). In addition, the figures for the inhibition in assay [7] and in assay [8] were -1.18% (inactive) and 3.55% (inactive), respectively.

On to `CCOC(=O)CNc1ccc2c(c1)OCO2`, for which the viability in assay [1] was 88%; in assay [3] it was 88% (inactive); in assay [4], 76.6% (inactive); in assay [5] it was 98.7% (inactive); in assay [6] (setting [9]), 85.6%; in assay [6] (setting [10]) it was 98.7%. In addition, the Her2 level in assay [2] is 90% (inactive). The differential viability (reversal) in assay [6] (H69AR cells + 2 uM doxorubicin) is 13.2% (inactive). In addition, the inhibition was -5% (inactive) in assay [7] and -2.3% (inactive) in assay [8].

For the molecule `OC1C[N+]2(CCCCC2)C1`, the viability in assay [1] was 98%; in assay [3] it was 98% (inactive); in assay [4], 99.6% (inactive); in assay [5], 109% (inactive); in assay [6] (setting [9]), 95.6%; in assay [6] (setting [10]), 109%. Besides, the Her2 level in assay [2] is 82% (inactive). In addition, the differential viability (reversal) in assay [6] (H69AR cells + 2 uM doxorubicin) was 13% (inactive). Further, the inhibition was -4.8% (inactive) in assay [7] and -3.23% (inactive) in assay [8].

`CCCn1c(C)nc2c(c1=O)c1nc3ccccc3nc1n2CCc1ccccc1`: the viability in assay [1] is 98%; in assay [3], 98% (inactive); in assay [4], 102% (inactive); in assay [5], 88.5% (inactive); in assay [6] (setting [9]), 91.9%; in assay [6] (setting [10]), 88.5%. Besides, the Her2 level in assay [2] is 103% (inactive). The differential viability (reversal) in assay [6] (H69AR cells + 2 uM doxorubicin) is -3.46% (inactive). Besides, the inhibition in assay [7] was -4.42% (inactive); in assay [8] it was 0.5% (inactive).
